Reference: ChEMBL document CHEMBL1125789, “Synthesis and selective class III antiarrhythmic activity of novel N-heteroaralkyl-substituted 1-(aryloxy)-2-propanolamine and related propylamine derivatives” (J Med Chem, 1991)

Key:
[1] = species: Canis familiaris; experiment: repolarization to reach -60mV, in canine Purkinje Fibers at a concentration of 3.0 uM at 1000 ms (simulating normal heart rate); format: functional, Canis lupus familiaris, Purkinje fiber
Outline: (§1)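 Purkinje fiber bundles were stimulated with square-wave current pulses of 2.0 ms at twice threshold and equilibrated for at least 1 h, or until action potential parameters were steady. Each concentration was superfused for 45-60 min to reach steady state. Action potentials were recorded at four to six sites per fiber, under control and after drug.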

[2] = species: Canis familiaris; experiment: Maximum rate of rise of the upstroke of transmembrane potential, in canine Purkinje Fibers at a concentration of 3.0 uM at 300 ms (simulating tachycardia); format: functional; set-up: unit not given here; conditions: Canis lupus familiaris, Purkinje fiber
Outline: (§2)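 Isolated canine Purkinje fiber bundles were driven by square-wave pulses 2.0 ms long at 2× threshold and equilibrated ≥1 h to steady state. Each concentration was superfused 45–60 min before recording, and action potentials were sampled at 4–6 sites per fiber in control and after drug, giving Vmax and APD to −60 mV.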

[3] = species: Canis familiaris; experiment: Maximum rate of rise of the upstroke of transmembrane potential, in canine Purkinje Fibers at a concentration of 3.0 uM at 1000 ms (simulating normal heart rate); format: functional; set-up: unit not given here; conditions: Canis lupus familiaris, Purkinje fiber; outline: as §2
[4] = species: Canis familiaris; experiment: Repolarization to reach -60mV, in canine Purkinje Fibers at a concentration of 3.0 uM at 300 ms (simulating tachycardia); format: functional, Canis lupus familiaris, Purkinje fiber; outline: as §2
[5] = species: Canis familiaris; experiment: repolarization to reach -60mV, in canine Purkinje Fibers at a concentration of 1.0 uM at 1000 ms (simulating normal heart rate); format: functional, Canis lupus familiaris, Purkinje fiber; outline: as §1
[6] = species: Canis familiaris; experiment: Maximum rate of rise of the upstroke of transmembrane potential, in canine Purkinje Fibers at a concentration of 1.0 uM at 300 ms (simulating tachycardia); format: functional; set-up: unit not given here; conditions: Canis lupus familiaris, Purkinje fiber; outline: as §2
[7] = species: Canis familiaris; experiment: Repolarization to reach -60mV, in canine Purkinje Fibers at a concentration of 0.3 uM at 300 ms (simulating tachycardia); format: functional, Canis lupus familiaris, Purkinje fiber; outline: as §2
[8] = species: Canis familiaris; experiment: Maximum rate of rise of the upstroke of transmembrane potential, in canine Purkinje Fibers at a concentration of 0.3 uM at 1000 ms (simulating normal heart rate); format: functional; set-up: unit not given here; conditions: Canis lupus familiaris, Purkinje fiber; outline: as §2
[9] = species: Canis familiaris; experiment: Repolarization to reach -60mV, in canine Purkinje Fibers at a concentration of 1.0 uM at 300 ms (simulating tachycardia); format: functional, Canis lupus familiaris, Purkinje fiber; outline: as §2
[10] = species: Canis familiaris; experiment: Maximum rate of rise of the upstroke of transmembrane potential, in canine Purkinje Fibers at a concentration of 1.0 uM at 1000 ms (simulating normal heart rate); format: functional; set-up: unit not given here; conditions: Canis lupus familiaris, Purkinje fiber; outline: as §2
[11] = species: Canis familiaris; experiment: Maximum rate of rise of the upstroke of transmembrane potential, in canine Purkinje Fibers at a concentration of 0.3 uM at 300 ms (simulating tachycardia); format: functional; set-up: unit not given here; conditions: Canis lupus familiaris, Purkinje fiber; outline: as §2
[12] = species: Canis familiaris; experiment: repolarization to reach -60mV, in canine Purkinje Fibers at a concentration of 0.3 uM at 1000 ms (simulating normal heart rate); format: functional, Canis lupus familiaris, Purkinje fiber; outline: as §1

SMILES	APD [1] [%]	Vmax [2]	Vmax [3]	APD [4] [%]	APD [5] [%]	Vmax [6]	APD [7] [%]	Vmax [8]	APD [9] [%]	Vmax [10]	Vmax [11]	APD [12] [%]
CN(Cc1ccc2ccccc2n1)CC(O)COc1ccc(-n2ccnc2)cc1 (stereo unspecified)	39	-11	-15	10	–	–	–	–	–	–	–	–
CS(=O)(=O)Nc1ccc(OCC(O)CN2CCN(c3ccccn3)CC2)cc1 (stereo unspecified)	53	12	9	24	–	–	–	–	–	–	–	–
CN(Cc1cnc2ccccc2n1)CC(O)COc1ccc(NS(C)(=O)=O)cc1 (stereo unspecified)	26	6	1	8	–	–	–	–	–	–	–	–
CN(Cc1nc2ccccc2n1C)CC(O)COc1ccc(NS(C)(=O)=O)cc1 (stereo unspecified)	19	4	7	12	–	–	–	–	–	–	–	–
CN(Cc1ccc2ccccc2n1)CC(O)COc1ccc(-c2nn[nH]n2)cc1 (stereo unspecified)	11	4	-10	4	–	–	–	–	–	–	–	–
COc1ccc2nc(CN(C)CC(O)COc3ccc(NS(C)(=O)=O)cc3)ccc2c1 (stereo unspecified)	54	-6	0	16	–	–	–	–	–	–	–	–
CN(Cc1nc2ccccc2[nH]1)CC(O)COc1ccc(NS(C)(=O)=O)cc1 (stereo unspecified)	14	-11	1	3	–	–	–	–	–	–	–	–
CC(C)N(Cc1ccc2ccccc2n1)CC(O)COc1ccc(NS(C)(=O)=O)cc1 (stereo unspecified)	49	-11	-10	30	–	–	–	–	–	–	–	–
Cc1nc2ccccc2nc1CN(C)CC(O)COc1ccc(NS(C)(=O)=O)cc1 (stereo unspecified)	17	3	7	11	–	–	–	–	–	–	–	–
CS(=O)(=O)Nc1ccc(OCC(O)CN2CCN(c3ncccn3)CC2)cc1 (stereo unspecified)	23	-12	-17	15	–	–	–	–	–	–	–	–
CN(Cc1ccc2ccccc2n1)CC(O)COc1ccc([N+](=O)[O-])cc1 (stereo unspecified)	63	-10	0	27	–	–	–	–	–	–	–	–
CN(Cc1ccc2ccccc2n1)C[C@H](O)COc1ccc(NS(C)(=O)=O)cc1	54	0	-5	27	40	-3	13	9	14	0	-4	22
